Rows were chosen to be rich in hits. Some 3.3% of all compounds tested hit in one or more screens of this group.
Cl transport mod: modulators of human KCC2 chloride dependent transport; KCC2 cells, thallium flux FluoZin-2 fluorescence; B-score of Tl+ flux slope (higher = more flux/activation; lower = inhibition) at 10 µM; actives 2.2% (n = 190,000); AID 1456;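 active means thallium flux slope and its plate-corrected score both differing from the plate sample mean at a set confidence after two filtering rounds, in either direction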;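 further: slope of fluorescence scaled to starting intensity during 10 to 20 s after thallium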
Target sequence (Q9H2X9 whole entry, looked up): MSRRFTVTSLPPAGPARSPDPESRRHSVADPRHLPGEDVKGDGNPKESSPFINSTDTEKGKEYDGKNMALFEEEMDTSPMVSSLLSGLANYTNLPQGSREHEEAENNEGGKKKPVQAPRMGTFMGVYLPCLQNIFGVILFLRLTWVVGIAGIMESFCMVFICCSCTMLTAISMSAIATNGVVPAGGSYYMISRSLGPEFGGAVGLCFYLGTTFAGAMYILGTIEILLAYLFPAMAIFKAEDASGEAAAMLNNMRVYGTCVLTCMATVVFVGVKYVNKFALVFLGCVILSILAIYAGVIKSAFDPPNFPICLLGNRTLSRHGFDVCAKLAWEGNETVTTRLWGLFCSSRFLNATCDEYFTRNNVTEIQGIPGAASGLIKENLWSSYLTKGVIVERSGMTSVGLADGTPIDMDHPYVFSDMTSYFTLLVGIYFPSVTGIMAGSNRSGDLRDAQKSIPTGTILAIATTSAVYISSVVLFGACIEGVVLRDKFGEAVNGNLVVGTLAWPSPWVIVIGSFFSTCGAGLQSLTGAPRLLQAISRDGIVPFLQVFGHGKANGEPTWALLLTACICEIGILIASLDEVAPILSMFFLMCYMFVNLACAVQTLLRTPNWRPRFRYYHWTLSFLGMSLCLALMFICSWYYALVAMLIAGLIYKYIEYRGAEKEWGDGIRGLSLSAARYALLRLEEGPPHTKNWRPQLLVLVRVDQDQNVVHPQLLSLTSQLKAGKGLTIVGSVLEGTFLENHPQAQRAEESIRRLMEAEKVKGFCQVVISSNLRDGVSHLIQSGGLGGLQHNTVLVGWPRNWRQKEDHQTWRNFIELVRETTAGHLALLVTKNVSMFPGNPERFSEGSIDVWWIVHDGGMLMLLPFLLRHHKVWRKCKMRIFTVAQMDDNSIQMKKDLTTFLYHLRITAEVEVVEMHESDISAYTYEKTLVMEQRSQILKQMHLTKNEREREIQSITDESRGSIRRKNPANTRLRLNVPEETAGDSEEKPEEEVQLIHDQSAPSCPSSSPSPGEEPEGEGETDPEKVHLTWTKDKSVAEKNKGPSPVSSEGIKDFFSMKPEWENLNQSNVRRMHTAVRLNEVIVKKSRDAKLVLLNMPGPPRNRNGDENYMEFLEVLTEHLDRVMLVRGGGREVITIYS
PMI act hi M6P: increases human PMI activity with near-saturating mannose 6-phosphate; actives 0.34% (n = 190,000); coupled PMI enzyme assay, resazurin fluorescence, 20 min; stronger effect = higher value; 1 = untreated enzyme, 0 = substrate-free blank; activation factor at 20 µM; AID 1216;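 active means activation factor of 2 or more at 20 µM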
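Material: human phosphomannose isomerase with PGI, G6PDH, diaphorase coupling enzymes / Reagent: Man-6-P substrate 1.0 mM / Dosing: single compound dose of 20 µM, 1% DMSO final / Incubation: enzyme reaction with compound 20 min at room temperature / Signal: resorufin fluorescence (Ex 544/Em 590 nm) from resazurin via diaphorase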
ABCG2 block: blocks JC-1 efflux by human ABCG2 transporter; Q9UNQ0; IgMXP3 cells, flow cytometry; inhibition, % at 6.6 µM; actives 0.1% (n = 190,000); AID 1325;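 active means inhibition above 80%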
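Assay system – ABCG2 IgMXP3 and barcoded ABCB1 CCRF-Adr cell mix · Input – 3 million cells/mL in well · Reagent – JC-1 fluorescent substrate · Compound – single test compound dose, 6.6 µM final · Timing – 10 min exposure at 25 °C with rotation, no wash · Detection – flow cytometry of retained JC-1 fluorescence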
PMI activator: increases human mannose-6-phosphate isomerase activity; activation factor at 20 µM; P34949; actives 0.005% (n = 190,000); AID 1214; purified human PMI, coupled resazurin fluorescence, 20 min; stronger effect = higher value; 1 = vehicle control, 0 substrate-free wells;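 active means activation factor of 2 or more at 20 µM, relative to plate controls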
ABCB1 block: human ABCB1 inhibition, ABCG2 as counter-screen. P08183. CCRF-Adr cells, JC-1 efflux, flow cytometry. inhibition, % at 6.6 µM. actives 0.067% (n = 190,000). AID 1326; in the data active means inhibition above about 40%;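 further: higher value means more JC-1 retained so stronger ABCB1 efflux block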
ROMK mod: modulators of human ROMK potassium channel | Tet-inducible ROMK, thallium flux fluorescence; actives lie on both sides | AID 1918 | actives 2% (n = 130,000) | B-score at 10 µM;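 active means signal ratio slope over the read window, or its plate-corrected B-score, at least 3 SD from the plate mean, either direction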;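 further: B-score of the F/F0 ratio slope over 7 to 12 s after thallium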
KCC2 secondary: confirmation of human KCC2 transport modulators; normalised thallium flux (F/F0 slope) at 10 µM; HEK293-KCC2, thallium flux, FluoZin2 fluorescence; stronger effect = higher value; shares compounds with Cl transport mod; actives 15% (n = 3,700);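 active means thallium flux slope above the same plate's solvent-only control mean plus 3 SD; inconclusive means the two replicate wells disagree; inactive means no significant difference from solvent-only control wells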
KCC2 bumet counter: bumetanide-insensitive thallium flux in KCC2 cells with ouabain, counter-screen; HEK293-KCC2 + bumetanide/ouabain, thallium flux FluoZin2; stronger effect = higher value; normalized thallium flux at 10 µM; actives 49% (n = 3,700); shares compounds with Cl transport mod;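 active means thallium entry rate above the same plate's blocked-transporter control wells by more than 3 SD; inconclusive means the two repeat wells disagree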;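 further: raw slope of fluorescence over initial fluorescence between 10 and 20 s after thallium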
KCC2 sec2: confirmation of human KCC2 transport modulators; shares compounds with Cl transport mod; normalized thallium flux at 10 µM; actives 23% (n = 3,700); HEK293-KCC2, thallium flux FluoZin2 fluorescence; actives lie on both sides; F/F0 rise rate, 10–20 s post-thallium;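 active means thallium flux slope more than 3 SD above or below the plate's solvent-only control mean, mostly below; inconclusive means the two repeat wells disagreed; inactive means no significant shift from solvent-only controls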
HEK counter1: counter-screen for KCC2 modulators: effect in parental HEK293 cells. actives 46% (n = 3,700). thallium flux FluoZin2, ouabain; baseline-ratio fluorescence slope, 10–20 s after thallium. shares compounds with Cl transport mod. thallium flux rate (normalised fluorescence) at 10 µM;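 active means thallium flux rate significantly above the same plate's solvent-only control wells, beyond their mean plus 3 SD; inconclusive means the two replicate wells gave conflicting results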
KCC2 retest ouab: confirmation of human KCC2 modulators with ouabain; shares compounds with Cl transport mod; HEK293-KCC2, thallium flux FluoZin2 fluorescence; bidirectional: low = inhibitor, high = activator; raw Tl+ flux slope (below DMSO = inhibition, above = activation) at 10 µM; actives 48% (n = 3,700); AID 1717;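 active means thallium flux slope beyond 3 SD from same-plate DMSO control mean in most replicates, usually higher, sometimes lower; inconclusive means repeat tests gave conflicting results; inactive means no significant difference from controls in most replicates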;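 further: slope of initial-normalized fluorescence between seconds 10 and 20 after thallium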
HEK293 Tl flux2: parental HEK flux effect, counter-screen 2; thallium flux slope at 10 µM; AID 1718; actives 33% (n = 3,700); HEK293 parental, thallium flux FluoZin-2 fluorescence slope; shares compounds with Cl transport mod;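 active means thallium flux slope above the same plate's solvent-control mean plus 3 SD in both duplicate wells; inconclusive means duplicate wells that disagreed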;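 further: run without ouabain in cells lacking the KCC2 cotransporter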
Of the large screens only hits and unclear results are named; the others gave an inactive call (follow-up assays come after a bar, where shown).

CC(C)OP(=O)(OC(C)C)/C(C=O)=N\Nc1ccc([N+](=O)[O-])cc1	none (no result: PMI act hi M6P, ABCG2 block, PMI activator, ABCB1 block)
Cc1nc(N2CCOCC2)c2c3c(sc2n1)CCC3	Cl transport mod 14 | KCC2 secondary inactive | KCC2 bumet counter 0.017 | KCC2 sec2 inactive | HEK counter1 0.016 | KCC2 retest ouab 0.032 | HEK293 Tl flux2 0.011
Cc1ccccc1C(=O)Nc1ccc(C(=O)N/N=C/c2ccc(O)c(Br)c2)cc1	none
COc1ccc(-c2csc(NC(=S)NC(=O)c3ccco3)n2)cc1	none (no result: Cl transport mod) | KCC2 secondary inactive | KCC2 bumet counter 0.016 | KCC2 sec2 0.043 | HEK counter1 0.024 | KCC2 retest ouab 0.028 | HEK293 Tl flux2 0.023
Cc1cc(C)c2cc(C#N)c(N3CCCC3)nc2c1	Cl transport mod 8.71 | KCC2 secondary inactive | KCC2 bumet counter inactive | KCC2 sec2 inactive | HEK counter1 inactive | KCC2 retest ouab inactive | HEK293 Tl flux2 inactive
Cc1ccc(OCCSc2ncnc3sc(C)c(C)c23)cc1C	none (no result: Cl transport mod, ROMK mod) | KCC2 secondary 0.014 | KCC2 bumet counter 0.042 | KCC2 sec2 inactive | HEK counter1 inconclusive | KCC2 retest ouab inconclusive | HEK293 Tl flux2 0.013
Cc1cccc(-c2nsc(SCC(=O)NCC3CCCO3)n2)c1 (centres undefined)	none
Cc1nc(C(=O)NNC(=O)c2ccc(C(F)(F)F)cc2)cs1	Cl transport mod 5.1 (no result: PMI act hi M6P, ABCG2 block, PMI activator, ABCB1 block) | KCC2 secondary inactive | KCC2 bumet counter 0.02 | KCC2 sec2 inactive | HEK counter1 0.01 | KCC2 retest ouab inconclusive | HEK293 Tl flux2 inconclusive
CCOc1ccc(NC(=S)NNC(=O)c2cc(Br)ccc2Cl)cc1	Cl transport mod 8.5 | KCC2 secondary inactive | KCC2 bumet counter 0.041 | KCC2 sec2 inactive | HEK counter1 inconclusive | KCC2 retest ouab 0.034 | HEK293 Tl flux2 inactive
C=CCNC(=S)N/N=C/c1ccc(C)cc1C	Cl transport mod 5.19 | KCC2 secondary inactive | KCC2 bumet counter 0.041 | KCC2 sec2 inactive | HEK counter1 0.0176 | KCC2 retest ouab inconclusive | HEK293 Tl flux2 inconclusive
O=C(NCc1ccccn1)C(=O)Nc1nc(C23CC4CC(CC(C4)C2)C3)cs1	Cl transport mod 16 | KCC2 secondary inactive | KCC2 bumet counter 0.014 | KCC2 sec2 inactive | HEK counter1 0.026 | KCC2 retest ouab 0.026 | HEK293 Tl flux2 0.015
Cn1c(SCC(=O)NCc2ccccc2)nc2ccccc21	none | KCC2 secondary inconclusive | KCC2 bumet counter inactive | KCC2 sec2 inactive | HEK counter1 inactive | KCC2 retest ouab inactive | HEK293 Tl flux2 inactive
CC1=CCC2C(=O)N(c3ccc(OC(=O)c4ccco4)cc3)C(=O)C2C1 (centres undefined)	none
O=C(CSc1nnc(-c2ccc3c(c2)OCO3)o1)Nc1ncc(C(F)(F)F)cc1Cl	Cl transport mod 27 | KCC2 secondary 0.016 | KCC2 bumet counter 0.042 | KCC2 sec2 inactive | HEK counter1 inconclusive | KCC2 retest ouab 0.045 | HEK293 Tl flux2 inconclusive
Cc1cccc(N(C)C(=O)C2CCCN2S(=O)(=O)c2cccc3nsnc23)c1 (centres undefined)	none (no result: PMI act hi M6P, ABCG2 block, PMI activator, ABCB1 block)
CNCCCOc1cc(C)cc(C)c1C	none
CCOC(=O)c1sc(NC(=O)CC)c(C#N)c1C	none
COc1ccccc1NC(=S)N(CCN1CCCCCC1)Cc1cccs1	none
CN(C)CCCNc1ccc(S(N)(=O)=O)cc1[N+](=O)[O-]	Cl transport mod 2.8 | KCC2 secondary inactive | KCC2 bumet counter inactive | KCC2 sec2 inactive | HEK counter1 inactive | KCC2 retest ouab inactive | HEK293 Tl flux2 inactive
COc1cc(NC(=O)c2cc3cccc(OC)c3o2)cc(C(=O)Nc2cccc(C(F)(F)F)c2)c1	none (no result: PMI act hi M6P, ABCG2 block, PMI activator, ABCB1 block, ROMK mod)
COc1ccc(/C=N/Nc2snc(SC)c2C#N)cc1OC	none (no result: ROMK mod)
COc1ccc(N2CCN(C(=O)C(=O)c3c(C)n(C)c4ccccc34)CC2)cc1	none
COc1cccc(C2C(C(=O)OCc3ccccc3)=C(C)Nc3ncnn32)c1OC (centres undefined)	none (no result: Cl transport mod, ROMK mod)
c1ccc(Cc2nn3c(Cn4nnc5ccccc54)nnc3s2)cc1	none
COc1cc2c(cc1OC)C(C)N(C(=S)NC(=O)c1ccccc1)CC2 (centres undefined)	Cl transport mod 21 (no result: ROMK mod) | KCC2 secondary inconclusive | KCC2 bumet counter 0.062 | KCC2 sec2 0.043 | HEK counter1 0.041 | KCC2 retest ouab 0.049 | HEK293 Tl flux2 0.029
Cn1c(C(=O)NCCCN2CCN(c3ccccc3F)CC2)cc2c(=O)n(C)c3ccccc3c21	none (no result: ROMK mod) | KCC2 secondary inactive | KCC2 bumet counter inactive | KCC2 sec2 0.024 | HEK counter1 inactive | KCC2 retest ouab inconclusive | HEK293 Tl flux2 inactive
COC(=O)C1=C(C)N(C)C(=O)NC1c1cc2c(cc1[N+](=O)[O-])OCO2 (centres undefined)	none
O=C(Nc1cccc(C(F)(F)F)c1)N(Cc1ccc(Cl)cc1)CC(O)C(F)(F)F (centres undefined)	none (no result: ROMK mod)
Brc1ccc(/C=N/Nc2ccc3ccccc3n2)cc1	none (no result: ROMK mod)
CC(Oc1ncnc2ccccc12)C(=O)Nc1cccc(S(=O)(=O)N2CCOCC2)c1 (centres undefined)	none
CCCn1c(N)c(C(=O)CSc2nc3ccccc3c(=O)n2Cc2ccccc2)c(=O)[nH]c1=O	Cl transport mod 40 | KCC2 secondary 0.016 | KCC2 bumet counter 0.08 | KCC2 sec2 inactive | HEK counter1 0.026 | KCC2 retest ouab 0.054 | HEK293 Tl flux2 0.012

Source: PubChem
